Assay results as given in ChEMBL document CHEMBL1255293, “In vitro susceptibility of various genotypic strains of Toxoplasma gondii to pyrimethamine, sulfadiazine, and atovaquone” (Antimicrob Agents Chemother, 2008).
Converted amounts (≈) assume the structure as drawn.

What was measured:
Assay type in all cases: functional, organism-based
Toxoplasma gondii [1] = test: Antimicrobial activity against Toxoplasma gondii ENT harboring DHPS Ex2, E474D/Ex3, 156 sil Leu/Ex4, R560K/Ex5, 580 sil Gly/A597E/627 sil Glu mutant gene and DHFR Ex3, 156 sil Leu mutant gene infected in human MRC-5 cells after 72 hrs by ELISA; settings: MRC5, 72 h
Outline: (§1)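 Tachyzoites freshly harvested from THP-1 cultures inoculated at 0.4 to 1 tachyzoite/10 cells, adjusted per strain, onto confluent MRC-5 fibroblasts. Drugs were stocked at 1 mg/ml in 50% methanol-50% acetone, diluted in RPMI, and added 3 h post-inoculation in four to eight replicate wells. Incubation was 72 h, then methanol fixation. Read-out was ELISA with rabbit anti-Toxoplasma serum and peroxidase anti-rabbit conjugate, TMB substrate, OD 405 nm. IC50 came from linear regression of OD versus log concentration; experiments were run in duplicate.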

Toxoplasma gondii [2] = test: Antimicrobial activity against Toxoplasma gondii isolate GUY-2003-MEL harboring DHPS Ex2, E474D/Ex4, R560K/Ex5, 580 sil Gly/ A597E/627 sil Glu mutant gene and DHFR Ex2, 145 sil Val mutant gene infected in human MRC-5 cells after 72 hrs by ELISA; settings: MRC5, 72 h; outline: as §1
Toxoplasma gondii [3] = test: Antimicrobial activity against Toxoplasma gondii ME49 infected in human MRC-5 cells infected in human MRC-5 cells after 72 hrs by ELISA; settings: ME49, MRC5, 72 h
Outline: (§2)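 Confluent MRC-5 fibroblasts (3.5 x 10^4 to 4 x 10^4 cells/well) inoculated with tachyzoites freshly harvested from THP-1 cultures, 0.4 to 1 tachyzoite/10 cells adjusted per strain for nonconfluent foci at 72 h. Drugs (stock 1 mg/ml in 50% methanol-50% acetone, diluted in RPMI) added 3 h post-inoculation, four to eight replicate wells per dilution. Cultures incubated 72 h.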

Toxoplasma gondii [4] = test: Antimicrobial activity against Toxoplasma gondii isolate RMS-2005-HAG infected in human MRC-5 cells after 72 hrs by ELISA; settings: MRC5, 72 h; outline: as §2
Toxoplasma gondii [5] = test: Antimicrobial activity against Toxoplasma gondii RH harboring DHPS Ex2, E474D/Ex4, R560K/Ex5, 580 sil Gly; A597E/627 sil Glu mutant gene and DHFR Ex3, 156 sil Leu mutant gene infected in human MRC-5 cells after 72 hrs by ELISA; settings: MRC5, 72 h; outline: as §1
Toxoplasma gondii [6] = test: Antimicrobial activity against Toxoplasma gondii isolate RMS-1995-ABE harboring DHPS Ex5, A587V mutant gene infected in human MRC-5 cells after 72 hrs by ELISA; settings: MRC5, 72 h; outline: as §1
Toxoplasma gondii [7] = test: Antimicrobial activity against Toxoplasma gondii isolate PSP-2005-MUP infected in human MRC-5 cells after 72 hrs by ELISA; settings: MRC5, 72 h; outline: as §2
Toxoplasma gondii [8] = test: Antimicrobial activity against Toxoplasma gondii B1 harboring DHPS Ex2, E474D/Ex4, R560K/Ex5, 580 sil Gly/ A597E/627 sil Glu mutant gene and DHFR Ex3, 156 sil Leu mutant gene infected in human MRC-5 cells after 72 hrs by ELISA; settings: B1, MRC5, 72 h; outline: as §1
Toxoplasma gondii [9] = test: Antimicrobial activity against Toxoplasma gondii isolate RMS-1994-LEF harboring DHPS Ex2, E474D/Ex4, R560K/Ex5, 580 sil Gly; A597E/627 sil Glu mutant gene and DHFR Ex3, 204 sil Ala mutant gene infected in human MRC-5 cells after 72 hrs by ELISA; settings: MRC5, 72 h; outline: as §1
Toxoplasma gondii [10] = test: Antimicrobial activity against Toxoplasma gondii isolate TRS-2004-REV infected in human MRC-5 cells after 72 hrs by ELISA; settings: MRC5, 72 h; outline: as §2
Toxoplasma gondii [11] = test: Antimicrobial activity against Toxoplasma gondii isolate RMS-2003-DJO infected in human MRC-5 cells after 72 hrs by ELISA; settings: MRC5, 72 h; outline: as §2
Toxoplasma gondii [12] = test: Antimicrobial activity against Toxoplasma gondii isolate RMS-2001-MAU infected in human MRC-5 cells after 72 hrs by ELISA; settings: MRC5, 72 h; outline: as §2
Toxoplasma gondii [13] = test: Antimicrobial activity against Toxoplasma gondii isolate GRE-1998-TRA infected in human MRC-5 cells after 72 hrs by ELISA; settings: MRC5, 72 h; outline: as §2
Toxoplasma gondii [14] = test: Antimicrobial activity against Toxoplasma gondii isolate TOU-1998-TRI infected in human MRC-5 cells after 72 hrs by ELISA; settings: MRC5, 72 h; outline: as §2
Toxoplasma gondii [15] = test: Antimicrobial activity against Toxoplasma gondii isolate GRE-1995-MAE infected in human MRC-5 cells after 72 hrs by ELISA; settings: MRC5, 72 h; outline: as §2
Toxoplasma gondii [16] = test: Antimicrobial activity against Toxoplasma gondii NED infected in human MRC-5 cells after 72 hrs by ELISA; settings: MRC5, 72 h; outline: as §2

Question: With `CCc1nc(N)nc(N)c1-c1ccc(Cl)cc1` [PYRIMETHAMINE] as the compound, how does the IC50 (Toxoplasma gondii [1]) read?
Answer: The IC50 was 0.34 µg/mL (≈ 1.37 µM).

Question: What about the IC50 (Toxoplasma gondii [2]) of the same compound?
Answer: The IC50 was 0.25 µg/mL (≈ 1.01 µM).

Question: And the IC50 (Toxoplasma gondii [3])?
Answer: Its IC50 is 0.09 µg/mL (≈ 0.362 µM).

Question: What about the IC50 (Toxoplasma gondii [4]) of the same compound?
Answer: Its IC50 is 0.11 µg/mL (≈ 0.442 µM).

Question: What about the IC50 (Toxoplasma gondii [5]) of the same compound?
Answer: Its IC50 is 0.1 µg/mL (≈ 0.402 µM).

Question: And the IC50 (Toxoplasma gondii [6])?
Answer: Its IC50 is 0.17 µg/mL (≈ 0.684 µM).

Question: What about the IC50 (Toxoplasma gondii [7]) of the same compound?
Answer: Its IC50 is 0.14 µg/mL (≈ 0.563 µM).

Question: What about the IC50 (Toxoplasma gondii [8]) of the same compound?
Answer: The IC50 was 0.35 µg/mL (≈ 1.41 µM).

Question: What about the IC50 (Toxoplasma gondii [9]) of the same compound?
Answer: Its IC50 is 0.07 µg/mL (≈ 0.281 µM).

Question: And the IC50 (Toxoplasma gondii [10])?
Answer: The IC50 was 0.18 µg/mL (≈ 0.724 µM).

Question: What about the IC50 (Toxoplasma gondii [11]) of the same compound?
Answer: Its IC50 is 0.09 µg/mL (≈ 0.362 µM).

Question: What about the IC50 (Toxoplasma gondii [12]) of the same compound?
Answer: Its IC50 is 0.12 µg/mL (≈ 0.482 µM).

Question: And the IC50 (Toxoplasma gondii [13])?
Answer: Its IC50 is 0.39 µg/mL (≈ 1.57 µM).

Question: And the IC50 (Toxoplasma gondii [14])?
Answer: The IC50 was 0.15 µg/mL (≈ 0.603 µM).

Question: And the IC50 (Toxoplasma gondii [15])?
Answer: The IC50 was 0.11 µg/mL (≈ 0.442 µM).

Question: And the IC50 (Toxoplasma gondii [16])?
Answer: The IC50 was 0.19 µg/mL (≈ 0.764 µM).

Question: Which IC50 (Toxoplasma gondii [1]) does the source give for `Nc1ccc(S(=O)(=O)Nc2ncccn2)cc1` [SULFADIAZINE] here?
Answer: The IC50 was 4.28 µg/mL (≈ 17.1 µM).

Question: And the IC50 (Toxoplasma gondii [2])?
Answer: Its IC50 is 5.35 µg/mL (≈ 21.4 µM).

Question: And the IC50 (Toxoplasma gondii [3])?
Answer: Its IC50 is 6.55 µg/mL (≈ 26.2 µM).

Question: What about the IC50 (Toxoplasma gondii [4]) of the same compound?
Answer: Its IC50 is 6.7 µg/mL (≈ 26.8 µM).

Question: And the IC50 (Toxoplasma gondii [5])?
Answer: The IC50 was 6.52 µg/mL (≈ 26.1 µM).

Question: What about the IC50 (Toxoplasma gondii [6]) of the same compound?
Answer: Its IC50 is greater than 50 µg/mL.

Question: And the IC50 (Toxoplasma gondii [7])?
Answer: Its IC50 is 18.8 µg/mL (≈ 75.1 µM).

Question: What about the IC50 (Toxoplasma gondii [8]) of the same compound?
Answer: Its IC50 is greater than 50 µg/mL.

Question: What about the IC50 (Toxoplasma gondii [9]) of the same compound?
Answer: Its IC50 is 9.65 µg/mL (≈ 38.6 µM).

Question: And the IC50 (Toxoplasma gondii [10])?
Answer: Its IC50 is 6.26 µg/mL (≈ 25 µM).

Question: And the IC50 (Toxoplasma gondii [11])?
Answer: The IC50 was 4.9 µg/mL (≈ 19.6 µM).

Question: And the IC50 (Toxoplasma gondii [12])?
Answer: The IC50 was greater than 50 µg/mL.

Question: And the IC50 (Toxoplasma gondii [13])?
Answer: Its IC50 is 16.8 µg/mL (≈ 67.3 µM).

Question: And the IC50 (Toxoplasma gondii [14])?
Answer: The IC50 was 2.95 µg/mL (≈ 11.8 µM).

Question: What about the IC50 (Toxoplasma gondii [15]) of the same compound?
Answer: Its IC50 is 14.9 µg/mL (≈ 59.7 µM).

Question: What about the IC50 (Toxoplasma gondii [16]) of the same compound?
Answer: The IC50 was 9.25 µg/mL (≈ 37 µM).

Question: Which results are given for `O=C1C(O)=C([C@H]2CC[C@H](c3ccc(Cl)cc3)CC2)C(=O)c2ccccc21` [ATOVAQUONE]?
Answer: IC50 (Toxoplasma gondii [1]): 0.07 µg/mL (≈ 0.191 µM); IC50 (Toxoplasma gondii [2]): 0.04 µg/mL (≈ 0.109 µM); IC50 (Toxoplasma gondii [3]): 0.05 µg/mL (≈ 0.136 µM); IC50 (Toxoplasma gondii [4]): 0.04 µg/mL (≈ 0.109 µM); IC50 (Toxoplasma gondii [5]): 0.05 µg/mL (≈ 0.136 µM); IC50 (Toxoplasma gondii [6]): 0.11 µg/mL (≈ 0.3 µM); IC50 (Toxoplasma gondii [7]): 0.06 µg/mL (≈ 0.164 µM); IC50 (Toxoplasma gondii [8]): 0.1 µg/mL (≈ 0.273 µM); IC50 (Toxoplasma gondii [9]): 0.04 µg/mL (≈ 0.109 µM); IC50 (Toxoplasma gondii [10]): 0.07 µg/mL (≈ 0.191 µM); IC50 (Toxoplasma gondii [11]): 0.08 µg/mL (≈ 0.218 µM); IC50 (Toxoplasma gondii [12]): 0.06 µg/mL (≈ 0.164 µM); IC50 (Toxoplasma gondii [13]): 0.05 µg/mL (≈ 0.136 µM); IC50 (Toxoplasma gondii [14]): 0.07 µg/mL (≈ 0.191 µM); IC50 (Toxoplasma gondii [15]): 0.03 µg/mL (≈ 0.0818 µM); IC50 (Toxoplasma gondii [16]): 0.03 µg/mL (≈ 0.0818 µM)
